This note sets out measurements from PubChem BioAssay.

A short description of experiment [1]: inhibitors of TNFa-induced NFkB p65 translocation, primary screen, imaging, HUVEC, MLSMR starter and 10KST1 sets (AID 438;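 active means inhibition above 20% together with a positive visual image hit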;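 further: compound added about 3h40 before a 20 min TNFalpha stimulation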;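 on inhibition: signal is the nuclear over cytoplasmic p65 intensity ratio per well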). To be noted: HUVEC TNFa-induced p65 nuclear translocation; cell count: measured here: nuclei count (cytotoxicity indicator), at 2.08 µM; inhibition: at 2 µM, stronger effect = higher value, 0% TNFa-plus-vehicle, 100% no-TNFa wells.
Experiment [2] in a line: endothelial E-selectin expression blockers – imaging, HUVEC, immunofluorescence, MLSMR starter and 10KST1 sets, primary screen (AID 487;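 active means visually confirmed hit in the image check and inhibition above 20%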;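 on inhibition: signal is fraction of cell area covered by stained E-selectin grains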;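 on nuclei count: 100% = median nuclei count of all wells on the same plate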). The conditions noted are these: HUVEC TNFalpha-induced E-selectin immunofluorescence imaging, at 2 µM; inhibition: stronger effect = higher value; nuclei count: measured here: cell number, toxicity.
The nature of experiment [3]: Primary imaging screen for DUSP6 inhibitors that restore phospho-Erk in transfected HeLa cells, chemical complementation (AID 609;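 active means compounds giving at least 50% inhibition in the cell-based MKP-3 phosphatase rescue imaging test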;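 on inhibition: phospho-Erk level distribution per well compared with pooled transfected vehicle control wells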). The conditions noted are these: HeLa MKP-3 transfected, phospho-Erk imaging KS statistic, at 10 µM, cells stimulated with TPA for 15 min.
Experiment [4] has as its target Dual specificity protein phosphatase 6 (Homo sapiens) (UniProt Q16828). The experiment is described as above. To be noted: HeLa MKP-3 transfected, phospho-Erk imaging KS statistic; at 10 µM; stronger effect = higher value; cells stimulated with TPA for 15 min.
The target in experiment [5] is Voltage-gated potassium channel subunit beta-2 (Rattus norvegicus) (UniProt P62483). The experiment in a line: inhibitors of rat Kvbeta2 reductase activity – biochemical, NADPH fluorescence, primary screen (AID 622;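 active means fluorescence slope higher than the sample average by over 3 SD, cut at about -0.22 in these data, passing the limit was not always enough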;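 further: slope of raw intensity against log time taken from 70 to 1610 s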). The conditions noted are these: recombinant KvBeta, 4-cyanobenzaldehyde reduction, at 10 µM, stronger effect = higher value.
Sequence of Voltage-gated potassium channel subunit beta-2 (Rattus norvegicus) (P62483 whole entry, looked up): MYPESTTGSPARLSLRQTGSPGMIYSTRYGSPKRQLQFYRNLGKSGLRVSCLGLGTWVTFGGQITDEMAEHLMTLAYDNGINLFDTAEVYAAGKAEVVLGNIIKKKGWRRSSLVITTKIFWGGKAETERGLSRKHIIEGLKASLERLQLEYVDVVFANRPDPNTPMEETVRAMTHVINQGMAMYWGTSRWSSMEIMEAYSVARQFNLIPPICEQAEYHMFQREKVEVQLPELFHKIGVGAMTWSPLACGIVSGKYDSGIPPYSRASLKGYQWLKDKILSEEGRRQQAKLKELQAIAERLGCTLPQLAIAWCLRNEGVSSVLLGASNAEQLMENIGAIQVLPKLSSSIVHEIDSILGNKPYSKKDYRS
Experiment [6] has the same target. Put plainly: enhancers of rat Kvbeta2 NADPH turnover – biochemical, NADPH fluorescence, primary screen (AID 623).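 Further: fluorescence intensity change per second fitted from 20 to 320 s.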 To be noted: Recombinant KvBeta, NADPH fluorescence decrease slope, 10 min; at 10 µM; stronger effect = lower value.
Experiment [7] concerns the target Alpha-2C adrenergic receptor (Homo sapiens) (UniProt P18825). Put plainly: compounds altering alpha2C-coupled GIRK flux – cell-based, HEK293 alpha2C/GIRK1/2, thallium flux, primary screen (AID 624;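 active means fluorescence slope after compound addition differing from the mean of all screened samples at 99.7% confidence, in either direction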;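 further: slope of fluorescence ratio to pre-addition baseline per second over 15 to 24 s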). To be noted: thallium flux BTC fluorescence, at 10 µM, actives lie on both sides.
Experiment [8] in a line: inhibitors of larval lipid processing in zebrafish, primary screen, whole organism, PED6 fluorescence, gall bladder and intestine (AID 686;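 active means a full or partial loss of lipid-probe fluorescence in the fish gall bladder, intestine or both, judged by eye; inactive means no fluorescence loss, or compound toxic to the fish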;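 further: larvae 5 to 7 days old with five fish per well; signal comes from phospholipase A2 cleavage of quenched PED6 carried via bile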). To be noted: Zebrafish larvae PED6 lipid processing, fluorescence scoring; screened at 20 µM (by protocol). In a few lines: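 Incubation: overnight exposure of larvae to compound plus PED6 / Test system: live zebrafish larvae aged 5-7 days, whole organism / Amount: 5 larvae per well / Read-out basis: visual per-well fluorescence inhibition score / Signal: visual fluorescence microscopy scoring of gall bladder, gut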

Experiment [9] is described as follows: loss of swimming-algae plug formation – whole organism, Chlamydomonas reinhardtii, WT vs cilia-less mutant, absorbance, 96-well, primary screen (AID 463189;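 active means inhibition at or above 50% relative to wild type and mutant plate controls; inactive means inhibition below 50%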;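 further: 0% = wild type cc124 cells in DMSO and 100% = ciliumless bld1 mutant cells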). To be noted: Chlamydomonas reinhardtii gravitaxis, OD600 absorbance, 2 days; at 10 µM; stronger effect = higher value.
Where [10] appears, read: measured here: cell density z-score.
Setting [11] is: measured here: nuclear c-Myc green intensity z-score.
Setting [12] is: measured here: nuclear pErk red intensity z-score, stronger effect = higher value.

Molecules are shown by their SMILES. Calls of active or inactive are those of the source.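 How the source made its calls, unless noted: active means NADPH fluorescence slope more negative than the mean of all samples by about 3 SD, 99.7% confidence; inactive means the rest.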

Sequence of Dual specificity protein phosphatase 6 (Homo sapiens) (Q16828 whole entry, looked up): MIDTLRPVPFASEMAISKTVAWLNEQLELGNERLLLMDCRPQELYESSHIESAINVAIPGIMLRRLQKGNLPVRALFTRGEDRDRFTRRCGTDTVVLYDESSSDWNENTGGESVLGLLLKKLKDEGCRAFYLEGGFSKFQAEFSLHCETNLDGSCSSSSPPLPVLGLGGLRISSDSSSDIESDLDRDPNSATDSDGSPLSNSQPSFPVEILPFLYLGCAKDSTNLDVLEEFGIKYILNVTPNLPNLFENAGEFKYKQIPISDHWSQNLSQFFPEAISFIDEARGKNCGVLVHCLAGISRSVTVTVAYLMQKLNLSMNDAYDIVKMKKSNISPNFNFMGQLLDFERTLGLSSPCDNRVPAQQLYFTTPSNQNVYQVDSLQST
Sequence of Alpha-2C adrenergic receptor (Homo sapiens) (P18825 whole entry, looked up): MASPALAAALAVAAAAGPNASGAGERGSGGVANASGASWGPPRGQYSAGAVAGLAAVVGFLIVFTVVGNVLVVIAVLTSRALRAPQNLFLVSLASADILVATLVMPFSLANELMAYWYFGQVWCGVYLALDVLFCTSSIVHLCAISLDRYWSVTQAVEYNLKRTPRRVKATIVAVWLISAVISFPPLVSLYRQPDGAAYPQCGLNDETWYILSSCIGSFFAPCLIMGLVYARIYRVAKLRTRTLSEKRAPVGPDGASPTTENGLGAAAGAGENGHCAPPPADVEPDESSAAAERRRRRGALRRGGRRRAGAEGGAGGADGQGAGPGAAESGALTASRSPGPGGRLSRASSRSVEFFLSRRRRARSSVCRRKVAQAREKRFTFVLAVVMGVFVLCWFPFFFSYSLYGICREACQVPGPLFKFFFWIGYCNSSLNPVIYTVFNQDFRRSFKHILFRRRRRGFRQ

In general, inhibition refers to the change of the read-out against control, counted positive when it falls. With `COn1c(=S)[nH]c2ccccc2c1=O`, in experiment [1], the cell count stood at 454. Besides, the inhibition is 0.3% (inactive) in [1], -12.8% (inactive) in experiment [2], 3.5% (inactive) in experiment [4] and 1.26% (inactive) in [9]. This compound also had a nuclei count in [2] of 98.1%. Moreover, the z-score in [3] (setting [10]) is -1.19; in experiment [3] (setting [11]), 0.293; in [3] (setting [12]), -0.609. In experiment [5], the fluorescence slope was -0.496 (inactive). Further, the NADPH fluorescence slope in [6] is -7.7e-06 (inactive). The slope in experiment [7] was 0.00619 (inactive). In [8], the call was inactive.
As for `Cc1ccc(/C=c2\sc3n(c2=O)CN(c2ccc(Br)cc2)CN=3)o1`, the cell count in experiment [1] was determined as 367. Also, the inhibition in experiment [1] is -0.5% (inactive); in [2], -127% (inactive); in experiment [4] it was 22.7% (inactive); in experiment [9], -6.84% (inactive). In experiment [2], this compound showed a nuclei count of 137%. The z-score was 1.52 in [3] (setting [10]), -1.23 in experiment [3] (setting [11]) and -1.08 in [3] (setting [12]). In addition, the fluorescence slope in experiment [5] was -0.389 (inactive). In addition, the NADPH fluorescence slope in experiment [6] was -1.9e-05 (inactive). Further, the slope in [7] was 0.00432 (inactive). The compound was classed as inactive in [8].
As to `COCc1[nH]nc2c1C(c1ccnc3ccccc13)C(C#N)=C(N)O2` (stereo not given), the cell count in experiment [1] was found to be 589. For the same compound, the inhibition in experiment [1] is -5% (inactive); in [2], 26.1% (inactive); in [4], 29.9% (inactive); in [9], 15.7% (inactive). Moreover, in experiment [2], the nuclei count turned out to be 102%. The z-score in [3] (setting [10]) was 0.598; in experiment [3] (setting [11]), -2.1; in [3] (setting [12]) it was -0.301. Besides, the fluorescence slope in [5] was -0.519 (inactive). The NADPH fluorescence slope in experiment [6] was -1.8e-05 (inactive). Further, the slope in [7] was 0.00587 (inactive). For the same compound, the compound was classed as inactive in experiment [8].
For `CC(C)CC(=O)Nc1ncnc2c1C(=O)CC(C)(C)C2`, in experiment [1], the cell count was determined as 635. For the same compound, the inhibition was -9.9% (inactive) in [1], 35.4% (inactive) in [2], 1.12% (inactive) in experiment [4] and -3.52% (inactive) in [9]. The compound also had a nuclei count in [2] of 167%. The z-score in [3] (setting [10]) was 0.463; in experiment [3] (setting [11]), -0.408; in [3] (setting [12]), 0.517. Moreover, in [5], the fluorescence slope was -0.413 (inactive). Besides, in experiment [6], the NADPH fluorescence slope is -5.4e-05 (inactive). The slope in experiment [7] is 0.00518 (inactive). Besides, the result in experiment [8] was inactive.
Regarding `CCOC(=O)c1sc(-n2[nH]c(C)cc2=O)nc1C`, in experiment [1], the cell count turned out to be 452. For the same compound, the inhibition is -2.2% (inactive) in experiment [1], -23% (inactive) in experiment [2], -10.1% (inactive) in [4] and -4.12% (inactive) in [9]. This compound also returned a nuclei count in [2] of 170%. Moreover, the z-score was 1.1 in experiment [3] (setting [10]), -0.753 in experiment [3] (setting [11]) and 0.507 in experiment [3] (setting [12]). The fluorescence slope in experiment [5] is -0.398 (inactive). In addition, the NADPH fluorescence slope in experiment [6] is -7e-05 (inactive). Further, the slope in experiment [7] was 0.00502 (inactive). The result in experiment [8] was inactive.
`CCCCNC(=O)N(C)c1nncnc1C(=O)NC`: the cell count in experiment [1] was found to be 491. Moreover, the inhibition was -10.8% (inactive) in experiment [1], -190% (inactive) in experiment [2], -7.28% (inactive) in experiment [4] and -1.96% (inactive) in experiment [9]. Further, the nuclei count in experiment [2] was found to be 191%. Further, the z-score is 0.256 in experiment [3] (setting [10]), -0.788 in [3] (setting [11]) and 0.32 in experiment [3] (setting [12]). The fluorescence slope in experiment [5] was -0.37 (inactive). The NADPH fluorescence slope in experiment [6] is -2.2e-05 (inactive). Moreover, the slope in [7] is 0.00552 (inactive). Further, the result in [8] was inactive.
`Cc1ccccc1NC(=O)NCCc1nc2ccccc2[nH]1`: in [1], the cell count is 543. The inhibition is 1.8% (inactive) in [1], -92.3% (inactive) in experiment [2], -11% (inactive) in [4] and -6.75% (inactive) in experiment [9]. Moreover, the nuclei count in experiment [2] came to 163%. Besides, the z-score was -1.18 in experiment [3] (setting [10]), -0.333 in experiment [3] (setting [11]) and 2.49 in experiment [3] (setting [12]). The fluorescence slope in [5] was -0.474 (inactive). Further, the NADPH fluorescence slope in experiment [6] is -0.000294 (inactive). In [7], the slope is 0.00493 (inactive). For the same compound, the call in [8] was inactive.
For `CCOC(=O)c1oc2cc(O)cc(C)c2c(=O)c1-c1cscn1`, in experiment [1], the cell count stood at 583. The inhibition in experiment [1] was -5.6% (inactive); in experiment [2] it was -117% (inactive); in experiment [4] it was 19.8% (inactive); in experiment [9] it was -5.6% (inactive). The same compound yielded a nuclei count in experiment [2] of 133%. The z-score is 0.544 in [3] (setting [10]), -0.073 in experiment [3] (setting [11]) and -1.73 in [3] (setting [12]). For the same compound, the fluorescence slope in experiment [5] is -0.569 (inactive). The NADPH fluorescence slope in [6] was -4.5e-05 (inactive). For the same compound, in [7], the slope was 0.0036 (inactive). Further, the result in [8] was inactive.
On to `N/C(CCCN1CCCCC1)=N/O`, for which the cell count in experiment [1] came out at 498. The inhibition was -6% (inactive) in experiment [1], 28.3% (inactive) in [2], 17.3% (inactive) in experiment [4] and 12.2% (inactive) in [9]. In experiment [2], this compound displayed a nuclei count of 108%. For the same compound, the z-score is 1.83 in experiment [3] (setting [10]), -0.291 in [3] (setting [11]) and 0.182 in [3] (setting [12]). For the same compound, the fluorescence slope in experiment [5] was -0.509 (inactive). Further, the NADPH fluorescence slope in experiment [6] was -8e-06 (inactive). For the same compound, the slope in experiment [7] is 0.00607 (inactive). Also, the outcome in experiment [8] was inactive.
`CCCOC(=O)CSC1=C(C#N)C(c2ccccc2OCC)C(C#N)C(=O)N1` (stereo not given): the cell count in experiment [1] is 487. Further, the inhibition in [1] was -1.9% (inactive); in [2] it was -37.3% (inactive); in experiment [4], 7.48% (inactive); in experiment [9], -14.4% (inactive). Further, the nuclei count in experiment [2] came to 101%. The figures for the z-score in [3] (setting [10]), in experiment [3] (setting [11]) and in experiment [3] (setting [12]) were 0.769, -0.531 and 1.5, respectively. In experiment [5], the fluorescence slope was -0.499 (inactive). Further, the NADPH fluorescence slope in experiment [6] is -0.000121 (inactive). Also, the slope in experiment [7] was 0.00584 (inactive). The outcome in experiment [8] was inactive.
